ChEMBL document CHEMBL4411331, “6-Amino-3-methylpyrimidinones as Potent, Selective, and Orally Efficacious SHP2 Inhibitors” (J Med Chem, 2019)
In brackets after ≈: the same amount, converted by molar mass.

Assays:
[1] = Clearance in rat; assay type: ADME; settings: in vivo
[2] = Dose normalized AUC in rat at 1 mg/kg, po; assay type: ADME, organism-based; settings: in vivo
[3] = Apparent permeability across apical to basolateral side in human Caco2 cells; assay type: ADME, cell-based; settings: Caco-2
[4] = Half life in rat; assay type: ADME; settings: in vivo
[5] = Drug uptake in human Detroit 562 cells xenografted NU/NU mouse at 20 to 80 mg/kg, po BID; assay type: ADME, organism-based; settings: in vivo
Summary of the method: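 Detroit-562 xenografts (5 x 10^5 cells subcutaneously in 50% matrigel/HBSS) were grown in female athymic NU/NU mice. At about 300 mm3 the mice were dosed by oral gavage, with 0.5% methylcellulose/0.1% Tween 80 as the vehicle control. Mice were euthanized at set times, and plasma and tumor fragments were collected for compound concentration.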

[6] = Aqueous solubility of the compound in 6.8 pH buffer; assay type: physicochemical; settings: pH 6.8 buffer
[7] = Oral bioavailability in rat at 1 mg/kg; assay type: ADME, organism-based; settings: in vivo
[8] = Half life in mouse liver microsomes; assay type: ADME, Microsome
[9] = Half life in rat liver microsomes; assay type: ADME, Microsome
[10] = Intrinsic clearance in rat liver microsomes; assay type: ADME, Microsome; settings: read-out: CLH
[11] = Intrinsic clearance in mouse liver microsomes; assay type: ADME, Microsome; settings: read-out: CLH
[12] = Permeability in human Caco2 cells; assay type: ADME, cell-based; settings: Caco-2, read-out: permeability
[13] = Dose normalized AUC in rat at 6 mg/kg, po; assay type: ADME, organism-based; settings: in vivo
[14] = Oral bioavailability in rat at 6 mg/kg; assay type: ADME, organism-based; settings: in vivo

Row | clearance [1] [mL/min/kg] | AUC/dose [2] [µM·h] | Papp A→B [3] [×10⁻⁶ cm/s] | half-life [4] [h] | Drug uptake [5] | solubility [6] [µM] | bioavailability [7] [%] | half-life [8] [h] | half-life [9] [h] | microsomal CLint [10] [µL/min/mg] | microsomal CLint [11] [µL/min/mg] | Papp [12] [×10⁻⁶ cm/s] | AUC/dose [13] [µM·h] | bioavailability [14] [%] | SMILES
1 | 21 | 0.45 | 1.02 | 10.9 | Dose-dependent effect | 980 (≈ 461 µg/mL) | 29 | > 2 | > 2 | 7.9 to 11.1 | 7.9 to 11.1 |  |  |  | C[C@@H]1OCC2(CCN(c3nc(N)c(Sc4cccnc4C(F)(F)F)c(=O)n3C)CC2)[C@@H]1N
2 |  |  |  |  |  | 250 (≈ 107 µg/mL) |  |  |  |  |  | 2.5 |  |  | Cn1c(N2CCC(C)(CN)CC2)nc(N)c(Sc2cccc(Cl)c2Cl)c1=O
3 |  | 0.95 | 6.8 |  |  |  | 38 |  | 0.617 | 39.3 |  |  |  |  | C[C@@H]1OCC2(CCN(c3nc(N)c(Sc4cccc(Cl)c4Cl)c(=O)n3C)CC2)[C@@H]1N
4 |  |  | < 0.5 |  |  |  |  |  | 6.6 | 3.4 |  |  | 0.03 | 1 | C[C@H]1C[C@@H](N)C2(CCN(c3nc(N)c(Sc4cccnc4C(F)(F)F)c(=O)n3C)CC2)C1
